Experimental data as given in ChEMBL document CHEMBL3576855, “Spongosine production by a Vibrio harveyi strain associated with the sponge Tectitethya crypta” (J Nat Prod, 2015).
Calls of active or inactive are those of the source. No cut-off for these calls is given here.

Experiments:
RAW264.7 [1] = test: Antiinflammatory activity in mouse RAW264.7 cells assessed as inhibition of LPS-stimulated nitric oxide production up to 30 ug/ml after 24 hrs by Colorimetry based Griess assay; assay type: functional, cell-based
Method in brief: (§1)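 RAW 264.7 murine macrophages were pretreated with the nucleosides for 1 h at 0.1, 0.3, 1.0, 3.0, 10 and 30 μg/mL, with n = 6 wells per concentration. LPS (3 μg/mL) was then added and cells incubated 24 h. Nitrite was measured with Griess stain and expressed as percent reduction versus the LPS control. Significance was tested by ANOVA with Dunnett's test.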

RAW264.7 [2] = test: Cytotoxicity against mouse RAW264.7 cells assessed as cell viability after 48 hrs by MTT assay; assay type: cell-based; details: raw264.7, 48 h
RAW264.7 [3] = test: Antiinflammatory activity in mouse RAW264.7 cells assessed as inhibition of LPS-stimulated nitric oxide production at 3 ug/ml after 24 hrs by Colorimetry based Griess assay; assay type: functional; details: RAW264.7, 24 h; method in brief: as §1

SMILES | inhibition (RAW264.7 [1]) | Activity (RAW264.7 [2]) | inhibition at 3 µg/mL (RAW264.7 [3]) [%]
Nc1nc2c([nH]c(=O)n2[C@H]2C[C@H](O)[C@@H](CO)O2)c(=O)[nH]1 | Active |  | 
COc1nc(N)c2[nH]cnc2n1 |  | Non-toxic | 
Nc1nc2c(ncn2[C@H]2C[C@H](O)[C@@H](CO)O2)c(=O)[nH]1 [DEOXYGUANOSINE] |  | Non-toxic | 
COc1nc(N)c2nc[nH]c2n1 | Active |  | 
COc1nc(N)c2ncn([C@@H]3O[C@H](CO)[C@@H](O)[C@H]3O)c2n1 [BVT.115959] |  | Non-toxic | 60
Nc1nc2c(nc(O)n2[C@H]2C[C@H](O)[C@@H](CO)O2)c(=O)[nH]1 |  | Non-toxic | 
Nc1nc(O)c2ncn([C@H]3C[C@H](O)[C@@H](CO)O3)c2n1 | Active |  | 
COc1nc(N)c2ncn([C@H]3C[C@H](O)[C@@H](CO)O3)c2n1 | Active | Non-toxic | 
Cc1cn([C@@H]2O[C@H](CO)[C@@H](O)[C@@H]2O)c(=O)[nH]c1=O | Active | Non-toxic | 
